The values below come from ChEMBL document CHEMBL2062442, “Synthesis and biological evaluation of new N-acyl-homoserine-lactone analogues, based on triazole and tetrazole scaffolds, acting as LuxR-dependent quorum sensing modulators” (Bioorg Med Chem, 2012).

Molecules are shown by their SMILES. Active and inactive are the calls of the source. No cut-off for these calls is given here.

Type in all cases: functional
Assay [1] deals with T1, Transcriptional activator protein LuxR (Aliivibrio fischeri) (UniProt P12746).
T1 sequence (whole entry): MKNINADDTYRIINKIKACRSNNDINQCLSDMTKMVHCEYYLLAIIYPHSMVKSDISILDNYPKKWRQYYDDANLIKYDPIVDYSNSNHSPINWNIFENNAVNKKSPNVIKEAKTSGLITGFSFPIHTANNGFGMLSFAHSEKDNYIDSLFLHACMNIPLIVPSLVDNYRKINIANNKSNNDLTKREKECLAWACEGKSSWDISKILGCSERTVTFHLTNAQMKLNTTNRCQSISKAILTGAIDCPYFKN
The assay is described as follows: Agonist activity at Vibrio fischeri LuxR expressed in Escherichia coli NM522 coexpressing LuxCDABE assessed as activation of 3-oxoC6-HSL-induced quorum sensing activation at 200 uM measured after 4 to 5 hrs by reporter gene assay. The procedure, abridged: (§1)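 E. coli biosensor carrying pSB401, in which V. fischeri luxR and the luxI promoter drive P. luminescens luxCDABE. Cultures were grown to exponential phase in Luria broth with tetracycline (20) at 30 °C. Analogues were added alone at up to 200 in microtitre plates. Luminescence was read after 4–5 h, at the maximal ratio of induced to background light. EC50 is the concentration giving 50% bioluminescence intensity.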
A general note: Reporter assays use an easily measured gene product as a stand-in for the process of interest.

The target of assay [2] is T2, Transcriptional activator protein LuxR (Aliivibrio fischeri, UniProt P12746).
T2 sequence (P12746 whole entry): T1 sequence (whole entry)
Put plainly: Antagonist activity at Vibrio fischeri LuxR expressed in Escherichia coli NM522 coexpressing LuxCDABE assessed as inhibition of 3-oxoC6-HSL-induced quorum sensing activation measured after 4 to 5 hrs by reporter gene assay. A digest of the protocol:
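The inhibition read-out is the decrease in bioluminescence induced by 200 nM 3-oxo-C6-HSL in E. coli carrying pSB401 (V. fischeri luxR/luxI promoter fused to P. luminescens luxCDABE). Cells were grown to exponential phase in Luria broth with tetracycline at 30 °C. Light was quantified by luminometer in microtitre plates after 4–5 h, when the ratio of induced to background light peaked.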

For assay [3], the target named is T1, Transcriptional activator protein LuxR (Aliivibrio fischeri). Put plainly: Agonist activity at Vibrio fischeri LuxR expressed in Escherichia coli NM522 coexpressing LuxCDABE assessed as activation of 3-oxoC6-HSL-induced quorum sensing activation measured after 4 to 5 hrs by reporter gene assay relative to control. A digest of the protocol:
as §1

In assay [4] the target is T2, Transcriptional activator protein LuxR. The assay is described as follows: Agonist activity at Vibrio fischeri LuxR expressed in Escherichia coli NM522 coexpressing LuxCDABE assessed as activation of 3-oxoC6-HSL-induced quorum sensing activation measured after 4 to 5 hrs by reporter gene assay. A digest of the protocol: as §1

As for `CCCCCCCCCCCCc1cn(CC(=O)O)nn1`, in assay [1], the outcome was inactive.

In the case of `CCCCCn1cc(CC(=O)O)nn1`, the result in assay [1] was inactive.

Regarding `CCCCCCCCCCCCn1cc(CC(=O)OCC)nn1`, the result in assay [1] was inactive.

One may read the IC50 as the concentration at which inhibition is half-maximal. `CCCCCc1cn(CC(=O)NO)nn1`: the IC50 entry in assay [2] is “Not Active”. The outcome in assay [1] was inactive.

As for `CCCCn1nnnc1C1CCOC1=O` (racemic), the IC50 in assay [2] (read-out: IC50) is above 200 µM.

The term EC50 denotes the concentration giving half of the maximal effect. For `CCCCCc1nnnn1C1CCOC1=O` (racemic), the Activity in assay [3] was 59 RLU. Also, in assay [4], the EC50 was 10 µM.

In the case of `CCCCCc1cn(CC(=O)O)nn1`, the IC50 entry in assay [2] was “Not Active”. In assay [1], the outcome was inactive.

Take `CCCCCc1cn(CC(N)=O)nn1`: the IC50 result in assay [2] is “Not Active”. In addition, the outcome in assay [1] was inactive.

For the molecule `CCCCCCc1nnnn1C1CCOC1=O` (racemic), the Activity in assay [3] came to 102 RLU. In assay [4], the EC50 was 35 µM.

As for `CCCCCc1cn(C2CCOC2=O)nn1` (racemic), in assay [2] (read-out: IC50), the IC50 was found to be 51 µM. Moreover, the outcome in assay [1] was inactive.

With `CCCCCCn1nnnc1C1CCOC1=O` (racemic), the IC50 in assay [2] (read-out: IC50) was 74 µM.

Consider `CCCCCCCCCCCCc1cn(CC(=O)OCC)nn1`, for which the outcome in assay [1] was inactive.

Consider `CCCCCc1cn(CC(=O)OCC)nn1`, for which the IC50 in assay [2] (read-out: IC50) stood at 94 µM. In addition, the outcome in assay [1] was inactive.

Regarding `CCCCCn1nnnc1C1CCOC1=O` (racemic), in assay [2] (read-out: IC50), the IC50 was determined as 80 µM.

As for `CCCCCCCCCCCCn1cc(CC(=O)O)nn1`, the result in assay [1] was inactive.

For `CCCCCn1cc(CC(=O)OCC)nn1`, the result in assay [1] was inactive.

For `CCCCCCn1nnnc1CC(=O)OCC`, the IC50 in assay [2] (read-out: IC50) is above 200 µM.
